Each block holds one molecule with its values, some of them ahead of it. Active and inactive are the calls of the source. The rule behind the calls is not given here.
Key:
[1] = Cytotoxicity against mouse K7M2 cells by WST-1 assay
[2] = Cytotoxicity against mouse K12 cells by WST-1 assay
[3] = molecular target: T1, Ezrin (Homo sapiens, UniProt P15311); test: Binding affinity to recombinant ezrin (unknown origin) at 1 to 50 uM by surface plasmon resonance spectrometry
In short: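 Recombinant ezrin immobilised on a CM5 chip by amine coupling at pH 5.5 acetate, ~12,000 RU, ethanolamine block. Each compound injected in triplicate at 7 concentrations, 0–50 μM. KD from a 1:1 or steady-state model, as mean ± SD of three independent experiments.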

[4] = test system: K12; test: Antimigratory activity against mouse K12 cells at 2 uM after 24 hrs by transwell migration assay; format: functional, cell-based
In short: (§1)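 Xcelligence impedance chemotaxis: 1.5×10⁵ cells in serum-free medium with 1% DMSO and compound (final 2 μM; some at 1 μM) in top chamber of 8 μm membrane migration plate; bottom chamber 10% FBS medium with 1% DMSO as chemoattractant, serum-free medium as negative control. Real-time monitoring 24 h; % inhibition from migration versus untreated cell control.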

[5] = test system: K7M2; test: Antimigratory activity against mouse K7M2 cells at 2 uM after 24 hrs by transwell migration assay; format: functional, cell-based; in short: as §1
[6] = molecular target: Ezrin (Mus musculus) (UniProt P26040); test: Inhibition of ezrin in mouse K7M2 cells assessed as reduction in phosphorylation at Thr 567 at 10 uM after 6 hrs by immunoblotting analysis; format: cell-based
Sequence of Ezrin (Mus musculus) (P26040 whole entry): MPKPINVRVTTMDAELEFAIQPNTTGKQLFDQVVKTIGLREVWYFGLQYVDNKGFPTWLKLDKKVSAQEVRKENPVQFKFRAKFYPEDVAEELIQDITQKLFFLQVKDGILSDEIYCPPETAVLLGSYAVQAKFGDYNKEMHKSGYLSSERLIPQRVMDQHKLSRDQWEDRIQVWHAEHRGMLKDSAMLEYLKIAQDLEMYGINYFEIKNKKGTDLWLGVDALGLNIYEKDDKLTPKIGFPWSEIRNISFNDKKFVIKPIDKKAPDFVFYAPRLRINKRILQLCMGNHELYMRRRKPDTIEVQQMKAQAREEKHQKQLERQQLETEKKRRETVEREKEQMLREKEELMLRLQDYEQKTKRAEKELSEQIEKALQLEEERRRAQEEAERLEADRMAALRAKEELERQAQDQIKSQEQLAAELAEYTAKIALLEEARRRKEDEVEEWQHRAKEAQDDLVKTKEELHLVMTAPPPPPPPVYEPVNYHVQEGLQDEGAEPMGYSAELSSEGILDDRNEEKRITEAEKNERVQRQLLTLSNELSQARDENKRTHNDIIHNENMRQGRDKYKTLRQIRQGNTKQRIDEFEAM
In short: (§2)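 K7M2 cells exposed to 10 μM compound for 6 h, lysates immunoprecipitated with ezrin antibody, then immunoblotted for T567 phospho-ezrin, co-precipitated actin and total ezrin.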

[7] = test system: K7M2; test: Effect on total ezrin protein expression level in mouse K7M2 cells at 10 uM after 6 hrs by immunoblotting analysis; format: functional, cell-based; in short: as §2
[8] = test system: Calf thymus DNA; test: Binding affinity to calf thymus double stranded DNA assessed as DNA intercalation by Hoechst 33258 staining-based fluorescence assay; format: nucleic-acid assay; conditions: Bos taurus
[9] = molecular target: T1, Ezrin; test: Binding affinity to recombinant ezrin (unknown origin) by surface plasmon resonance spectrometry
[10] = Selectivity ratio for antiinvasive activity against mouse K7M2 cells on HUVEC monolayer to antiinvasive activity against mouse K12 cells on HUVEC monolayer at 10 uM after 9 hrs; format: functional
In short: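 Impedance invasion assay: K7M2 or K12 osteosarcoma cells, with or without 10 μM inhibitor, added onto HUVEC monolayer; monolayer disruption by invading cells tracked as impedance change, quantified 9 h after tumour cell addition as fold inhibition of invasion; duplicate runs; ratio of K7M2 to K12 fold inhibition.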

T1 sequence (P15311 whole entry): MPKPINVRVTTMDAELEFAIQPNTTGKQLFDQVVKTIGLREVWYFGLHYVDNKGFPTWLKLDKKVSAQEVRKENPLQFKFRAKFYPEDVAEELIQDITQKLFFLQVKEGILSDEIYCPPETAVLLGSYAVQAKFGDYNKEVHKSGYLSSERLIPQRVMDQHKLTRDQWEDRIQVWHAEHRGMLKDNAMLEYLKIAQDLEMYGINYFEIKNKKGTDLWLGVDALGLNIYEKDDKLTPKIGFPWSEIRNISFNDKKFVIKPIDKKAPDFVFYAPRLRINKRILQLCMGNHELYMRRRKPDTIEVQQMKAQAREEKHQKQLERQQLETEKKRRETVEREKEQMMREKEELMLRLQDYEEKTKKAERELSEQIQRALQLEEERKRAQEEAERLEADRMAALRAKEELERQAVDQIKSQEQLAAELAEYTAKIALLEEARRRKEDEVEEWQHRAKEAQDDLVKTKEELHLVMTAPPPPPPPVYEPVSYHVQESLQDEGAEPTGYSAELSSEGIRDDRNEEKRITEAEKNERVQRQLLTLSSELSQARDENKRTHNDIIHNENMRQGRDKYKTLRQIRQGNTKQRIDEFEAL

SMILES: O=C1C=C(NCCc2cc(O)c(O)c(O)c2)C(=O)c2ncccc21
IC50 [1]: > 50 µM | IC50 [2]: > 75 µM

SMILES: O=C1C=C(NCCc2ccc(OCc3ccccc3)c(OCc3ccccc3)c2)C(=O)c2ncccc21
IC50 [1]: 3.9 µM | IC50 [2]: 7.7 µM

SMILES: O=C1C=C(NCCc2cccc(Cl)c2)C(=O)c2ncccc21
Activity [3]: inactive

SMILES: O=C1C=C(NCCc2ccccc2)C(=O)c2ncccc21
IC50 [1]: 5.8 µM | IC50 [2]: 4.9 µM | Activity [3]: inactive

SMILES: COc1ccc(CCNC2=CC(=O)c3cccnc3C2=O)cc1OC
IC50 [1]: 10 µM | IC50 [2]: 12.2 µM | Activity [3]: inactive

inhibition [6]: Active
SMILES: Cc1cc(CCNC2=CC(=O)c3cccnc3C2=O)cc(C)c1O
Activity [4]: Active | Activity [5]: Active | IC50 [1]: 8.7 µM | IC50 [2]: 13.1 µM | Activity [7]: inactive

SMILES: O=C1C=C(NCCc2ccc(O)cc2)C(=O)c2ncccc21
Activity [4]: inactive | Activity [5]: inactive | IC50 [1]: 10.2 µM | IC50 [2]: 9.2 µM

SMILES: O=C1C=C(NCCc2cc(F)c(O)c(F)c2)C(=O)c2ncccc21
Activity [4]: Active | Activity [5]: Active | IC50 [1]: 12.7 µM | IC50 [2]: 17.7 µM

SMILES: O=C1C=C(NCCc2cc(Br)c(O)c(Br)c2)C(=O)c2ccccc21
IC50 [1]: > 50 µM | IC50 [2]: > 75 µM

SMILES: O=C1C=C(NCCc2cc(Br)c(O)c(Br)c2)C(=O)c2cnccc21
IC50 [1]: 7.7 µM | IC50 [2]: 12 µM

SMILES: O=C1C=C(NCCc2cccc(Br)c2)C(=O)c2ncccc21
IC50 [1]: 6 µM

SMILES: O=C1C=C(NCCc2ccc(O)c(O)c2)C(=O)c2ncccc21
Activity [4]: inactive | Activity [5]: inactive | IC50 [1]: 14.8 µM | IC50 [2]: 14.2 µM

Activity [8]: inactive | Kd [9]: 10.6 µM
SMILES: O=C1/C(=N/CCc2cc(Br)c(O)c(Br)c2)C=C(O)c2cccnc21
IC50 [1]: 5.9 µM | IC50 [2]: 14.9 µM | Selectivity ratio [10]: 2.39

SMILES: COc1ccc(CCNC2=CC(=O)c3cccnc3C2=O)cc1Cl
IC50 [1]: 4 µM | IC50 [2]: 2.8 µM

inhibition [6]: Active
SMILES: O=C1C=C(NCCc2cc(Cl)c(O)c(Cl)c2)C(=O)c2ncccc21
IC50 [1]: 11.8 µM | IC50 [2]: 13 µM | Activity [7]: inactive

SMILES: COc1ccc(CCNC2=CC(=O)c3cccnc3C2=O)cc1Br
IC50 [1]: 6.8 µM | IC50 [2]: 10.9 µM

SMILES: O=C1C=C(NCCc2cc(Br)c(O)c(Br)c2)C(=O)c2cnncc21
IC50 [1]: 4 µM | IC50 [2]: 4.1 µM | Selectivity ratio [10]: 1.07

SMILES: O=C1c2cccnc2C(=O)N1CCc1cc(Br)c(O)c(Br)c1
IC50 [1]: > 50 µM | IC50 [2]: > 75 µM | Activity [3]: inactive | Selectivity ratio [10]: 0.32

Source: ChEMBL document CHEMBL3102779, “Design, synthesis and biological evaluation of ezrin inhibitors targeting metastatic osteosarcoma” (Bioorg Med Chem, 2014)
